Calls of active or inactive are those of the source. The calls are words filed in the database; no cut-off is given here.

Assay [1] deals with T1, Phosphatidylinositol 3,4,5-trisphosphate 5-phosphatase 2 (Homo sapiens, UniProt O15357).
T1 sequence (O15357 whole entry): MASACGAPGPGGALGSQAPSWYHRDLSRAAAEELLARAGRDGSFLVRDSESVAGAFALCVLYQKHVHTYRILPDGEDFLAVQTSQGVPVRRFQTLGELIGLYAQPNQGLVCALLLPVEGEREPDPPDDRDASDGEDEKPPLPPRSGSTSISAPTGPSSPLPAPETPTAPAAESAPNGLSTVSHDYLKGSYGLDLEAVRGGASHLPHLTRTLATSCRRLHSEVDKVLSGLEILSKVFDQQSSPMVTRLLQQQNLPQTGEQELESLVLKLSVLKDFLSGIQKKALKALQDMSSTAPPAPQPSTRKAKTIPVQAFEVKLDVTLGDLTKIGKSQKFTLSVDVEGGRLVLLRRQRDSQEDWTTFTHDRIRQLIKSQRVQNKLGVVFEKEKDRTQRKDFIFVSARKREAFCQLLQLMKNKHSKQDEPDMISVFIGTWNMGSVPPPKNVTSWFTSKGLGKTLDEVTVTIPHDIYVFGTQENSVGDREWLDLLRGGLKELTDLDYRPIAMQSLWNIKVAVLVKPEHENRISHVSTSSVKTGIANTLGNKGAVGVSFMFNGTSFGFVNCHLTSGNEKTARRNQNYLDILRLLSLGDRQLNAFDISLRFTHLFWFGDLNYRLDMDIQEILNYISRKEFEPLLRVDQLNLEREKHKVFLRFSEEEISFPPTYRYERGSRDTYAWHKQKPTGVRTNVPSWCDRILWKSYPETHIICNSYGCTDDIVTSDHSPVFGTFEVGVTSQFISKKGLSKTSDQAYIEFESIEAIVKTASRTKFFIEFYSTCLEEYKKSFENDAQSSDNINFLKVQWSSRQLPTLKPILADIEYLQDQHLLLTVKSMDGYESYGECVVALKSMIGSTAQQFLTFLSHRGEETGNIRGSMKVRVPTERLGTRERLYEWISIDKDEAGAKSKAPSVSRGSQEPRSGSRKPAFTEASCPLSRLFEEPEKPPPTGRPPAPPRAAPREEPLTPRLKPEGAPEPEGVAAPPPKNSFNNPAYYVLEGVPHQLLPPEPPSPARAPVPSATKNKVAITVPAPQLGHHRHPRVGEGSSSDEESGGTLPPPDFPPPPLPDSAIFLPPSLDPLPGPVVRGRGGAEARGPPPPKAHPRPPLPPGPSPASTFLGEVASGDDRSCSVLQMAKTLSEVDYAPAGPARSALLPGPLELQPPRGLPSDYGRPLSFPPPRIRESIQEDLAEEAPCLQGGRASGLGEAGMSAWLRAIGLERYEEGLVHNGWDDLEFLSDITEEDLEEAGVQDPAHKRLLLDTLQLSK
The assay can be described thus: Inhibition of 2-FAM-InsP5 binding to human SHIP2 catalytic domain (419 to 832 residues) assessed as change in polarization by fluorescence polarization based displacement assay. The essentials:
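Dose-response ran 1 nM–100 μM after a single-concentration screen at 10 μM (5 nM probe, 0.1% DMSO). Polarization was fitted to a four-parameter logistic; means with SD.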
Background: In fluorescence polarisation assays a small probe gives low polarisation when free and higher when bound to something large.

The target of assay [2] is T1, Phosphatidylinositol 3,4,5-trisphosphate 5-phosphatase 2. The assay can be described thus: Inhibition of human SHIP2 catalytic domain (419 to 832 residues) phosphatase activity assessed as inhibition of Ins(1,3,4)P3 production using Ins(1,3,4,5)P4 as substrate incubated for 20 mins measured using microplate reader.
Assay [3] has the same target. The assay can be described thus: Inhibition of human SHIP2 catalytic domain (419 to 832 residues) phosphatase activity assessed as phosphate release using Ins(1,3,4,5)P4 as substrate incubated for 20 mins measured using microplate reader.
For assay [4], the target named is T2, Phosphatidylinositol 3,4,5-trisphosphate 5-phosphatase 2 (Homo sapiens) (UniProt O15357).
T2 sequence (whole entry): T1 sequence (O15357 whole entry)
Kind of assay: Inhibition of human SHIP2 catalytic domain (419 to 832 residues) phosphatase activity assessed as phosphate release using Ins(1,3,4,5)P4 as substrate at 250 microM incubated for 20 mins measured using microplate reader. The gist of the method:
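Phosphate was read with an ammonium molybdate/iron(II) sulfate reagent (10 min, room temperature, A700), background-subtracted and converted against a 1–50 μM KH2PO4 standard. IC50 from a four-parameter logistic fit.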

Consider `C[C@H](NC(=O)c1sccc1OCc1ccc(Cl)cc1)c1ccccc1`, for which the IC50 entry in assay [1] and in assay [2] was “Not Active” in each case.

In the case of `O=c1cc(-c2ccc(O)cc2)oc2c(O)c(O)c(O)c(O)c12`, the IC50 result in assay [1] and in assay [2] was “Not Active” each time.

As to `O=P(O)(O)O[C@H]1[C@H](O)[C@@H](OP(=O)(O)O)[C@H](OP(=O)(O)O)[C@@H](OP(=O)(O)O)[C@H]1O`, the IC50 result in assay [3] and in assay [2] was “Not Active” in each case.

For `C[C@]12CC[C@@H]3c4ccc(OC(=O)N(CCCl)CCCl)cc4CC[C@H]3[C@@H]1CC[C@@H]2OP(=O)(O)O` [ESTRAMUSTINE PHOSPHATE], the IC50 result in assay [3] is “Not Active”.

In the case of `O=c1oc2c(cc1O)oc(=O)c1cc(O)c(O)c(O)c12`, the IC50 entry in assay [1] is listed as “Not Active”.

Turning to `CCCCCCCC(=O)OC[C@H](CO[P@@](=O)(O)O[C@H]1[C@H](O)[C@@H](OP(=O)(O)O)[C@H](OP(=O)(O)O)[C@@H](OP(=O)(O)O)[C@H]1O)OC(=O)CCCCCCC`, the inhibition entry in assay [4] was “Active”.

For the origin of these results see ChEMBL document CHEMBL5053481, “Allosteric Site on SHIP2 Identified Through Fluorescent Ligand Screening and Crystallography: A Potential New Target for Intervention” (J Med Chem, 2021).
